Measurements: ChEMBL document CHEMBL4602720, “Degradation versus Inhibition: Development of Proteolysis-Targeting Chimeras for Overcoming Statin-Induced Compensatory Upregulation of 3-Hydroxy-3-methylglutaryl Coenzyme A Reductase” (J Med Chem, 2020)
Activity calls are given as the source filed them. No cut-off for these calls is given here.

Key:
[1] = biological target: T1, Sterol regulatory element-binding protein 2 (Mus musculus) (UniProt Q3U1N2); test: Activation of SREBP2 pathway in mouse primary hepatocytes assessed as increase in HMGCR mRNA expression at 0.01 to 1 uM afer 16 hrs by quantitative real-time PCR analysis; type: cell-based
T1 sequence (whole entry): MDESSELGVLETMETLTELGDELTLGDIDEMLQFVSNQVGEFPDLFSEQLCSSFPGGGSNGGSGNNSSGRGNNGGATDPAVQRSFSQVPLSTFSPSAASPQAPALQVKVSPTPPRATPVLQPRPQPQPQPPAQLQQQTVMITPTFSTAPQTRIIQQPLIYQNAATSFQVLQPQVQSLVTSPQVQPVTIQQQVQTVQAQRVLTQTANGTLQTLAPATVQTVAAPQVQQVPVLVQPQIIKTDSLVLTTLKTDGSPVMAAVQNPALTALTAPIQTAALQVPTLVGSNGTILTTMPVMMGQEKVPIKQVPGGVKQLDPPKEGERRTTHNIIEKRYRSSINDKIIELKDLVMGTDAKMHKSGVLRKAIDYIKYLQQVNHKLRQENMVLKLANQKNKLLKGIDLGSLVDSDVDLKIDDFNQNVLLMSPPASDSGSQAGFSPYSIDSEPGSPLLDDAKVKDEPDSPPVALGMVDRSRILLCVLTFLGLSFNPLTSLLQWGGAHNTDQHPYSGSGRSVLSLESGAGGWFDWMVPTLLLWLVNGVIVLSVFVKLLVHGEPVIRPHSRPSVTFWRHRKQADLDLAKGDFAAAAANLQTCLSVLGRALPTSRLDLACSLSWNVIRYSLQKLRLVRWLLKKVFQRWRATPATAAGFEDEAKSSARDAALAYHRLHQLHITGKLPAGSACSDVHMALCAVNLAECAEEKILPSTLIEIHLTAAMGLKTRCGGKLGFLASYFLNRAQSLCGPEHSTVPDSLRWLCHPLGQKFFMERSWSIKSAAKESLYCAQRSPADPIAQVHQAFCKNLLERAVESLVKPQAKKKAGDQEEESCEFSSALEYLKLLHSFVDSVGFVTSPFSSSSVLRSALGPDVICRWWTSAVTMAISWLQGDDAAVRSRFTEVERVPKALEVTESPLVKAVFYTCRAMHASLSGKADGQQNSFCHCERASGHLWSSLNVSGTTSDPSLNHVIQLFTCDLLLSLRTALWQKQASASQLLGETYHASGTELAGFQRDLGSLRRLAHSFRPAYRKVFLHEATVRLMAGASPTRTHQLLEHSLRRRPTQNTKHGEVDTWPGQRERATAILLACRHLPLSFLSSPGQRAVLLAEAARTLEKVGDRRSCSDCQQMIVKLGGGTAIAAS

[2] = biological target: T1, Sterol regulatory element-binding protein 2 (Mus musculus); test: Activation of SREBP2 pathway in mouse primary hepatocytes assessed as increase in LDLR mRNA expression at 0.01 to 1 uM afer 16 hrs by quantitative real-time PCR analysis; type: cell-based
[3] = biological target: T2, Protein cereblon/3-hydroxy-3-methylglutaryl-coenzyme A reductase (Cricetulus griseus, UniProt P00347+G3H338); test: Protac activity at CRBN/HMGCR in Insig-1/Insig-2 deficient Chinese hamster SRD15 cells assessed as induction of HMGCR degradation after 16 hrs by immunoblotting analysis
T2 sequence (P00347 whole entry): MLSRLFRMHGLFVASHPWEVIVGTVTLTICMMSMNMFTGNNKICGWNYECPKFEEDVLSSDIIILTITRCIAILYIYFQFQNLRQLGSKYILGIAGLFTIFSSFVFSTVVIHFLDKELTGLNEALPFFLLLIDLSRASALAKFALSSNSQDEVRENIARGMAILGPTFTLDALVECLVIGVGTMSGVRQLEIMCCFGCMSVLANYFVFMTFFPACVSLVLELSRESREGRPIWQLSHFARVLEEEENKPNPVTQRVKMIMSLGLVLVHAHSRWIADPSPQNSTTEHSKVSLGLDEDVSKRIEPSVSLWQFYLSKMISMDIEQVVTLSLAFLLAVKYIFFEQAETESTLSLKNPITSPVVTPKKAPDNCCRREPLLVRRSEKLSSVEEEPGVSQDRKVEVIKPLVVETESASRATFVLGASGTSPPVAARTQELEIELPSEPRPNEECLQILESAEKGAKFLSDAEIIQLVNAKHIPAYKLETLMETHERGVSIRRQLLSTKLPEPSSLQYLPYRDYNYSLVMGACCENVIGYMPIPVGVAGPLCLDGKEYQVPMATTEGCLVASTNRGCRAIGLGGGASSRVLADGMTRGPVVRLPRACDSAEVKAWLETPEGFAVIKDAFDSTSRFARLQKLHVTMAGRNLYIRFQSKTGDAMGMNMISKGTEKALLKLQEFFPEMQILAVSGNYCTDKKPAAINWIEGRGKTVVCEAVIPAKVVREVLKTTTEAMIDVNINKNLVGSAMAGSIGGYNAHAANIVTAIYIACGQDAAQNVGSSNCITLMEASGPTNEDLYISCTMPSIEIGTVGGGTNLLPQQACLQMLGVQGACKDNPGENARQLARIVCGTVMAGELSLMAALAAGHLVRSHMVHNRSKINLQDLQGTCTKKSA
T2 sequence (G3H338 whole entry): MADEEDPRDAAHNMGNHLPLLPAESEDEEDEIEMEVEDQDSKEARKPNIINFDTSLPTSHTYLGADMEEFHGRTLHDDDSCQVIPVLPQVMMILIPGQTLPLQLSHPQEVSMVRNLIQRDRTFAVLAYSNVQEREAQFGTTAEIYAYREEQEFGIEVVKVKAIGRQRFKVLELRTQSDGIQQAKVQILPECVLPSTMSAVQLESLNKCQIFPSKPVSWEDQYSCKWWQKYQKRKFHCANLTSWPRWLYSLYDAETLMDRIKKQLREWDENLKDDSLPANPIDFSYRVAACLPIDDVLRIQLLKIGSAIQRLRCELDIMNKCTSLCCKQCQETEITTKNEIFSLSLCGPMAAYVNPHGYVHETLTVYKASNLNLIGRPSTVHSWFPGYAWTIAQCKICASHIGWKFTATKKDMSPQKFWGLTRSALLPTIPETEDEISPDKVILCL
Summary of the method: (§1)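 SRD15 cells treated with compound at varying concentrations for 16 h, final DMSO ≤0.1%; RIPA lysates (Lowry protein) immunoblotted for HMGCR, densitometry normalized to actin, DMSO set to 1; DC50 = concentration giving 50% loss versus DMSO, fitted to dose-response curve, mean of 3 independent experiments.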

[4] = biological target: T3, Protein cereblon/3-hydroxy-3-methylglutaryl-coenzyme A reductase (Cricetulus griseus) (UniProt P00347+G3H338); test: Protac activity at CRBN/HMGCR in Insig-1/Insig-2 deficient Chinese hamster SRD15 cells assessed as induction of HMGCR degradation at 3 uM after 16 hrs by immunoblotting analysis; summary of the method: as §1
[5] = biological target: T3, Protein cereblon/3-hydroxy-3-methylglutaryl-coenzyme A reductase (Cricetulus griseus); test: Protac activity at CRBN/HMGCR in Insig-1/Insig-2 deficient Chinese hamster SRD15 cells assessed as induction of HMGCR degradation at 0.01 to 1 uM after 16 hrs by immunoblotting analysis; summary of the method: as §1
Huh-7 = test: Inhibition of cholesterol biosynthesis in human HuH7 cells preincubated for 14 hrs and followed by addition of 14C-acetate and measured after 2 hrs by TL method; type: functional, cell-based
Summary of the method: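 Sterol-depleted Huh7 cells (Medium B plus 5% lipoprotein-deficient serum) treated at varying concentrations for 14 h, pulse-labelled with ¹⁴C-acetate 1 μCi/μL for 2 h, washed, lysed in 0.1 M NaOH; lipids separated by TLC, ¹⁴C-cholesterol read by phosphorimager, DMSO set to 1.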

[6] = biological target: T4, Thioredoxin domain-containing protein 11 (Homo sapiens) (UniProt Q6PKC3); test: Activation of TXNDC11 (unknown origin)
T4 sequence (whole entry): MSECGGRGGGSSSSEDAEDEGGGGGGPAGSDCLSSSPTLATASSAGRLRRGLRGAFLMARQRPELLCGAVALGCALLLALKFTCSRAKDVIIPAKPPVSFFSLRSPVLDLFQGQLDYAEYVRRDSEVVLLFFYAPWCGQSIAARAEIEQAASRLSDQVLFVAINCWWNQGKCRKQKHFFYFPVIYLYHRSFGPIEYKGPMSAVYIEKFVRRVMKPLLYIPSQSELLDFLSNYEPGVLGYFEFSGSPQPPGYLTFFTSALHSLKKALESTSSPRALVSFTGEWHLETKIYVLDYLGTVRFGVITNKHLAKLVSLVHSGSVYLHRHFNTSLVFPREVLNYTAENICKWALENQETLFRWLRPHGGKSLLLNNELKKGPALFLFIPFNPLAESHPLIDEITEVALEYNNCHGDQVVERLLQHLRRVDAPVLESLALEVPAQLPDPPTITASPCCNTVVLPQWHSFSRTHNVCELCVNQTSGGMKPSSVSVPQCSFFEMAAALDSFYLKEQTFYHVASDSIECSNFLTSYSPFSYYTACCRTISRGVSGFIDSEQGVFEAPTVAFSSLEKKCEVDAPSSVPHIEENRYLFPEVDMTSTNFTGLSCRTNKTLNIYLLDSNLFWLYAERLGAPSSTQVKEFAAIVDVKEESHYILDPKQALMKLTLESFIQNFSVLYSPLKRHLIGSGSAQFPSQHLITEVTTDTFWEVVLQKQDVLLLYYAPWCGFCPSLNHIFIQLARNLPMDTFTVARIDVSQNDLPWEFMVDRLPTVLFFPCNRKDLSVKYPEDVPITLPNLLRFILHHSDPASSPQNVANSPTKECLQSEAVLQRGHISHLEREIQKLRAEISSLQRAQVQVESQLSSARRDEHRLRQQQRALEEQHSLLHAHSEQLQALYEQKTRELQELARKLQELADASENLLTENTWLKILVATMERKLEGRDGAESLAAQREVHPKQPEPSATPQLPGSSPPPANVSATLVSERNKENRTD

| Activity [1] | Activity [2] | DC50 [3] [nM] | Activity [5] | Structure (SMILES) | other results |
| --- | --- | --- | --- | --- | --- |
| Active | Active | 200 | – | CC(C)c1c(C(=O)Nc2ccccc2)c(-c2cccc(OCCCc3cn(CCCCCCCNc4cccc5c4C(=O)N(C4CCC(=O)NC4=O)C5=O)nn3)c2)c(-c2ccc(F)cc2)n1CC[C@@H](O)C[C@@H](O)CC(=O)O (stereo partly specified) | – |
| – | – | 300 | – | CC(C)c1c(C(=O)Nc2ccccc2)c(-c2cccc(OCCCc3cn(CCOCCOCCOCCOCCNc4ccc5c(c4)C(=O)N(C4CCC(=O)NC4=O)C5=O)nn3)c2)c(-c2ccc(F)cc2)n1CC[C@@H](O)C[C@@H](O)CC(=O)O (stereo partly specified) | Activity [4]: inactive |
| Active | Active | 300 | – | CC(C)c1c(C(=O)Nc2ccccc2)c(-c2cccc(OCCCCc3cn(CCCCCCCNc4cccc5c4C(=O)N(C4CCC(=O)NC4=O)C5=O)nn3)c2)c(-c2ccc(F)cc2)n1CC[C@@H](O)C[C@@H](O)CC(=O)O (stereo partly specified) | – |
| Active | Active | 400 | – | CC(C)c1c(C(=O)Nc2ccccc2)c(-c2cccc(OCCCc3cn(CCCCCCNc4cccc5c4C(=O)N(C4CCC(=O)NC4=O)C5=O)nn3)c2)c(-c2ccc(F)cc2)n1CC[C@@H](O)C[C@@H](O)CC(=O)O (stereo partly specified) | – |
| – | – | > 3000 | – | CC(C)c1c(C(=O)Nc2ccccc2)c(-c2cccc(OCCCCc3cn(CCOCCNc4cccc5c4C(=O)N(C4CCC(=O)NC4=O)C5=O)nn3)c2)c(-c2ccc(F)cc2)n1CC[C@@H](O)C[C@@H](O)CC(=O)O (stereo partly specified) | – |

More lines, now with the values behind:

| Structure (SMILES) | Activity [1] | Activity [2] | DC50 [3] [nM] | Activity [5] | other results |
| --- | --- | --- | --- | --- | --- |
| C#CCOc1cccc(-c2c(C(=O)Nc3ccccc3)c(C(C)C)n(CC[C@@H](O)C[C@@H](O)CC(=O)O)c2-c2ccc(F)cc2)c1 | – | – | – | inactive | – |
| C#CCCCCCOc1cccc(-c2c(C(=O)Nc3ccccc3)c(C(C)C)n(CC[C@@H](O)C[C@@H](O)CC(=O)O)c2-c2ccc(F)cc2)c1 | – | – | – | inactive | – |
| CC(C)c1c(C(=O)Nc2ccccc2)c(-c2cccc(OCCCCCc3cn(CCCCCCCNc4cccc5c4C(=O)N(C4CCC(=O)NC4=O)C5=O)nn3)c2)c(-c2ccc(F)cc2)n1CC[C@@H](O)C[C@@H](O)CC(=O)O (stereo partly specified) | Active | Active | 400 | – | – |
| CC(C)c1c(C(=O)Nc2ccccc2)c(-c2ccccc2)c(-c2ccc(F)cc2)n1CC[C@@H](O)C[C@@H](O)CC(=O)O | – | – | – | – | inhibition (Huh-7): Active; fold change (FC) [6]: 108 |
| C#CCCCOc1cccc(-c2c(C(=O)Nc3ccccc3)c(C(C)C)n(CC[C@@H](O)C[C@@H](O)CC(=O)O)c2-c2ccc(F)cc2)c1 | – | – | – | inactive | – |
| C#CCCCCOc1cccc(-c2c(C(=O)Nc3ccccc3)c(C(C)C)n(CC[C@@H](O)C[C@@H](O)CC(=O)O)c2-c2ccc(F)cc2)c1 | – | – | – | inactive | – |
